pIC50: −log10 of the molar value. The source made the active and inactive calls. The rule behind the calls is not given here.
Legend:
Cavia porcellus [1] = organism: Cavia porcellus; assay: Compound was tested for th inhibition of SRS-A production in guinea pig lung; format: functional
Method in brief: (§1)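 Antigen-challenged lung fragments from sensitized guinea pigs were treated with 10 μM test agent or DMSO vehicle 12 min before challenge. Tyrode's contained 10 mM cysteine and 10 μM indomethacin. SRS-A in ethanol extracts was bioassayed on guinea pig ileum and given as units/g, mean ± SEM of 4 lungs. A paired t test compared treatment with vehicle.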

Cavia porcellus [2] = organism: Cavia porcellus; assay: Inhibitory activity against SRS-A release in guinea pig; 0.7-2 uM; format: functional
Method in brief: (§2)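 Male Hartley guinea pigs were sensitized with ovalbumin (5 mg ip + 5 mg sc on day 1, 5 mg ip on day 4). About 400 mg chopped lung was preincubated with compound for 12 min at 37 °C in Tyrode's with 10 mM cysteine, then challenged with 20 μg/mL ovalbumin (final) for 0.25 h. SRS-A in ethanol-extracted supernatant was bioassayed on mepyramine-treated ileum against a rat SRS-A standard. Results are % inhibition versus vehicle, from 3-4 lungs.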

Cavia porcellus [3] = assay: Effective oral dose required to inhibit bronchospasm in guinea pig; 1.3-7.6 mg/kg; format: functional; details: Bronchiole
Method in brief: (§3)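 Guinea pigs were sensitized with ovalbumin and used 3-4 weeks later. They were fasted and anesthetized with dialurethane ip. Compounds were given orally 2 h before challenge. Propranolol 1 mg/kg, indomethacin 5 mg/kg and mepyramine 2 mg/kg were given iv 15 min before a 0.5 min aerosol of 0.5% ovalbumin through the tracheal cannula. The rise in inflation pressure measured bronchoconstriction. Results are % inhibition, 4-5 animals per group.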

Cavia porcellus [4] = organism: Cavia porcellus; assay: Production of LTD4 in guinea pig lung; format: functional
Method in brief: (§4)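 Lung fragments pooled from four sensitized guinea pigs were challenged in 0.4 g aliquots with antigen, with 10 μM test agent or DMSO vehicle added 12 min before challenge. Tyrode's held 10 mM cysteine and 10 μM indomethacin. Ethanol extracts were pooled, solvent-partitioned and run on reverse-phase HPLC with UV 280 nm. LTD4 was quantified against an LTC4 standard curve (10-200 pmol) as pmol/g.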

Cavia porcellus [5] = organism: Cavia porcellus; assay: Production of SRS-A in guinea pig lung; format: functional; method in brief: as §1
Cavia porcellus [6] = organism: Cavia porcellus; assay: Percent inhibition of SRS-A release in vitro at a dose of 10 uM in guinea pig; format: functional; method in brief: as §2
Cavia porcellus [7] = assay: Percent inhibition of bronchospasm in vivo at a dose of 12.5 mg/kg in guinea pig; format: functional; details: Bronchiole; method in brief: as §3
Mus musculus = organism: Mus musculus; assay: Compound was tested in vitro in cloned murine mast cell (MC-9) for the inhibition of production of leukotriene products at 50 uM concentration; No inhibition; format: functional
Rattus norvegicus = organism: Rattus norvegicus; assay: Compound was tested in vitro in rat polymorphonuclear leucocyte for the inhibition of production of leukotriene products at 50 uM concentration; No inhibition; format: functional
Cavia porcellus [8] = organism: Cavia porcellus; assay: Compound was tested for th inhibition of LTD4 production in guinea pig lung; format: functional; method in brief: as §4
Cavia porcellus [9] = organism: Cavia porcellus; assay: Percent inhibition of SRS-A release in vitro at a dose of 3 uM in guinea pig; format: functional; method in brief: as §2
Cavia porcellus [10] = organism: Cavia porcellus; assay: Inhibitory activity against sulfidopeptide leukotriene release in guinea pig; format: functional
Cavia porcellus [11] = assay: Effective oral dose required to inhibit bronchospasm in guinea pig; format: functional; details: Bronchiole; method in brief: as §3
Cavia porcellus [12] = organism: Cavia porcellus; assay: Inhibitory activity against SRS-A release in guinea pig; 0.05-14 uM; format: functional; method in brief: as §2
Cavia porcellus [13] = assay: Effective oral dose required to inhibit bronchospasm in guinea pig; 0.9-12.8 mg/kg; format: functional; details: Bronchiole; method in brief: as §3
Cavia porcellus [14] = assay: Percent inhibition of bronchospasm in vivo at a dose of 25 mg/kg in guinea pig; format: functional; details: Bronchiole; method in brief: as §3
Cavia porcellus [15] = assay: Percent inhibition of bronchospasm in vivo at oral dose of 25 mg/kg in guinea pig
Cavia porcellus [16] = assay: Percent inhibition of bronchospasm when administered at a dose of 1 mg/kg in guinea pig; format: functional; details: Bronchiole
Method in brief: (§5)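 Ovalbumin-sensitized, anesthetized guinea pigs received iv propranolol 1 mg/kg, indomethacin 5 mg/kg and mepyramine 2 mg/kg, then a 0.5 min aerosol challenge with 0.5% ovalbumin 15 min later. The agent was given intravenously. The rise in inflation pressure was scored as % inhibition of bronchospasm.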

Cavia porcellus [17] = assay: Percent inhibition of bronchospasm when administered at a dose of 2.5 mg/kg in guinea pig; format: functional; details: Bronchiole; method in brief: as §5
Cavia porcellus [18] = assay: Percent inhibition of bronchospasm when administered at a dose of 5 mg/kg in guinea pig; format: functional; details: Bronchiole; method in brief: as §5
Cavia porcellus [19] = assay: Percent inhibition of bronchospasm in vivo for a dose of 5 mg/kg in guinea pig; format: functional; details: Bronchiole, read-out: Inhibition; method in brief: as §5
Cavia porcellus [20] = assay: Percent inhibition of bronchospasm administered intravenously at a dose of 5 mg/kg in guinea pig; format: functional; details: Bronchiole, route intravenous; method in brief: as §5
Cavia porcellus [21] = assay: Percent inhibition of bronchospasm, when administered orally at a dose of 160 mg/kg to guinea pig; format: functional; details: Bronchiole, route oral
Method in brief: (§6)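 Male Hartley guinea pigs were sensitized with ovalbumin (5 mg ip plus 5 mg sc on day 1, 5 mg ip on day 4) and used 3-4 weeks later, fasted overnight and given dialurethane ip. They were dosed orally 2 h before challenge and given iv propranolol 1 mg/kg, indomethacin 5 mg/kg and mepyramine 2 mg/kg. Fifteen minutes later, 0.5% ovalbumin aerosol was delivered for 0.5 min via tracheal cannula. Read-out was increased inflation pressure, as mean % inhibition from 4-5 animals.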

Cavia porcellus [22] = assay: Percent inhibition of bronchospasm, when administered orally at a dose of 18 mg/kg in guinea pig; format: functional; details: Bronchiole, route oral; method in brief: as §6
Cavia porcellus [23] = assay: Percent inhibition of bronchospasm, when administered orally at a dose of 53 mg/kg in guinea pig; format: functional; details: Bronchiole, route oral; method in brief: as §6
Cavia porcellus [24] = organism: Cavia porcellus; assay: Inhibitory activity against SRS-A release in guinea pig; 0.01-19 uM; format: functional; method in brief: as §2

C=CCc1c(OC(C)=O)c2cccnc2n(-c2ccccc2)c1=O
Inhibition (Cavia porcellus [1]): 69%
pIC50 (Cavia porcellus [2]): 5.96
ED50 (Cavia porcellus [3]): 2.9 mg/kg
LTD4 production at 10 µM (Cavia porcellus [4]): 25 pmol/g
SRS-A release at 10 µM (Cavia porcellus [5]): 9.3 units/g
inhibition at 10 µM (Cavia porcellus [6]): 73%
inhibition in vivo at 12.5 mg/kg (Cavia porcellus [7]): 84%
Activity (Mus musculus): inactive
Activity (Rattus norvegicus): inactive
Inhibition (Cavia porcellus [8]): 70%

C=CCc1c(OC(C)=O)c2cccnc2n(-c2ccc(OCc3ccccc3)cc2)c1=O
inhibition at 3 µM (Cavia porcellus [9]): 23%

C=CCc1c(OC(C)=O)c2cccnc2n(-c2cccc(Cl)c2)c1=O
pIC50 (Cavia porcellus [10]): ~6.00
ED50 (Cavia porcellus [11]): 0.4 mg/kg
inhibition at 10 µM (Cavia porcellus [6]): 60%

C=CCc1c(O)c2cccnc2n(-c2ccccc2OC)c1=O
pIC50 (Cavia porcellus [12]): 6.01
ED50 (Cavia porcellus [13]): 3.7 mg/kg
inhibition at 10 µM (Cavia porcellus [6]): 69%
inhibition in vivo at 25 mg/kg (Cavia porcellus [14]): 90%

C=CCc1c(O)c2cccnc2n(-c2ccccc2)c1=O
inhibition at 10 µM (Cavia porcellus [6]): 81%
Inhibition (Cavia porcellus [15]): 85%

CCCc1c(OCC(O)COc2ccc3c(=O)cc(C(=O)O)oc3c2CCC)ccc(C(C)=O)c1O (configuration not stated) [FPL-55712]
inhibition in vivo at 1 mg/kg (Cavia porcellus [16]): 32%
inhibition in vivo at 2.5 mg/kg (Cavia porcellus [17]): 57%
inhibition in vivo at 5 mg/kg (Cavia porcellus [18]): 68%

CCCc1c2c(c(O)c3c(=O)cc(C(=O)O)oc13)CCCC2 [PROXICROMIL]
inhibition in vivo at 5 mg/kg (Cavia porcellus [19]): 0%
inhibition in vivo at 5 mg/kg (Cavia porcellus [20]): 0%

Cn1c(=O)c2[nH]cnc2n(C)c1=O [AMINOPHYLLINE]
inhibition in vivo at 160 mg/kg (Cavia porcellus [21]): 81%
inhibition in vivo at 18 mg/kg (Cavia porcellus [22]): 21%
inhibition in vivo at 53 mg/kg (Cavia porcellus [23]): 55%

CCCCc1c([O-])c2cccnc2n(-c2ccccc2)c1=O.[Na+]
pIC50 (Cavia porcellus [24]): 6.62
ED50 (Cavia porcellus [11]): 14 mg/kg
inhibition at 10 µM (Cavia porcellus [6]): 56%
inhibition in vivo at 12.5 mg/kg (Cavia porcellus [7]): 68%

— ChEMBL document CHEMBL1124002, “Antiallergy agents. 1. Substituted 1,8-naphthyridin-2(1H)-ones as inhibitors of SRS-A release” (J Med Chem, 1988)
